Common to all, as to type: functional
One assay has as its system Candida parapsilosis. The experiment in a line: Antifungal activity against Candida parapsilosis GIM 2.190 assessed as fungal growth inhibition. The settings on record: Lodderomyces parapsilosis. In outline:
(§1)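 Broth microdilution per NCCLS M27-A3, with fluconazole as positive control. Assay medium was RPMI 1640 buffered with MOPS. Inocula were diluted to 1–5 × 10^3 CFU mL−1 and seeded in 96-well plates. Compounds were dissolved in DMSO and serially diluted in the growth medium. MIC was the read-out.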

The test system of the next assay is Candida tropicalis. The assay is described as follows: Antifungal activity against Candida tropicalis CGMCC 2.3739 assessed as fungal growth inhibition. Summed up:
as §1

The test system of a further assay is Pichia kudriavzevii. The experiment in a line: Antifungal activity against Pichia kudriavzevii GIM 2.1 assessed as fungal growth inhibition. Summed up: as §1
The test system of the next assay is Cryptococcus neoformans. The experiment in a line: Antifungal activity against Cryptococcus neoformans CGMCC 2.3161 assessed as fungal growth inhibition. Summed up:
as §1

In a further assay the test system is Nakaseomyces glabratus. The experiment in a line: Antifungal activity against clinical isolate Candida glabrata assessed as fungal growth inhibition. Summed up:
as §1

The subject of assay [1] is Candida albicans. The assay is described as follows: Antifungal activity against Candida albicans ATCC SC5314 assessed as fungal growth inhibition. In outline: as §1
Assay [2] deals with Candida albicans. The experiment in a line: Antifungal activity against Candida albicans CPCC400616 assessed as fungal growth inhibition. Summed up:
as §1

≈ marks a conversion by molar mass, not a printed value.

The term MIC denotes the lowest concentration found to suppress growth. As to `O=C(NC(Cn1ccnc1)C(=O)c1ccccc1)c1cnc(-c2ccc(Cl)cc2F)nc1` (racemic), the MIC in the assay with Candida parapsilosis, in the assay with Candida tropicalis, with Pichia kudriavzevii, with Cryptococcus neoformans, in the assay with Nakaseomyces glabratus and in the assay on Candida albicans [1] was more than 64 µg/mL throughout. The MIC in the assay on Candida albicans [2] is more than 64 µg/mL.

Take `O=C(NC(Cn1ccnc1)C(=O)c1ccccc1)c1csc(-c2ccccc2)n1` (racemic): the MIC in the assay on Candida parapsilosis, in the assay on Candida tropicalis, in the assay with Pichia kudriavzevii, with Cryptococcus neoformans, in the assay with Nakaseomyces glabratus and in the assay on Candida albicans [1] was more than 64 µg/mL each time. Moreover, the MIC with Candida albicans [2] is more than 64 µg/mL.

With `O=C(NC(Cn1ccnc1)C(=O)c1ccccc1)c1cnc(-c2ccc(F)cc2)nc1` (racemic), the MIC was 64 µg/mL (≈ 154 µM) with Candida parapsilosis; more than 64 µg/mL in the assay with Candida tropicalis; more than 64 µg/mL with Pichia kudriavzevii; more than 64 µg/mL with Cryptococcus neoformans; more than 64 µg/mL in the assay with Nakaseomyces glabratus; 16 µg/mL (≈ 38.5 µM) in the assay with Candida albicans [1]. Also, the MIC with Candida albicans [2] is 32 µg/mL (≈ 77 µM).

As to `O=C(NC(Cn1ccnc1)C(=O)c1ccccc1)c1cnc(-c2ccccc2)nc1` (racemic), the minimal inhibitory concentration (MIC) is more than 64 µg/mL with Candida parapsilosis; 8 µg/mL (≈ 20.1 µM) in the assay with Candida tropicalis; 16 µg/mL (≈ 40.3 µM) in the assay on Pichia kudriavzevii; more than 64 µg/mL in the assay on Cryptococcus neoformans; 32 µg/mL (≈ 80.5 µM) in the assay with Nakaseomyces glabratus; 4 µg/mL (≈ 10.1 µM) with Candida albicans [1]. For the same compound, in the assay on Candida albicans [2], the MIC amounted to 16 µg/mL (≈ 40.3 µM).

For `O=C(NC(Cn1ccnc1)C(=O)c1ccc(F)cc1)c1cnc(-c2cccc(F)c2)nc1` (racemic), the MIC is more than 64 µg/mL in the assay with Candida parapsilosis; more than 64 µg/mL in the assay with Candida tropicalis; more than 64 µg/mL with Pichia kudriavzevii; more than 64 µg/mL with Cryptococcus neoformans; more than 64 µg/mL with Nakaseomyces glabratus; 16 µg/mL (≈ 36.9 µM) with Candida albicans [1]. Further, in the assay with Candida albicans [2], the MIC was more than 64 µg/mL.

Consider `O=C(NC(Cn1ccnc1)C(=O)c1ccc(Br)cc1)c1cnc(-c2cccc(F)c2)nc1` (racemic), for which the MIC in the assay with Candida parapsilosis was more than 64 µg/mL; with Candida tropicalis, 16 µg/mL (≈ 32.4 µM); with Pichia kudriavzevii it was more than 64 µg/mL; in the assay with Cryptococcus neoformans, more than 64 µg/mL; in the assay on Nakaseomyces glabratus, more than 64 µg/mL; with Candida albicans [1] it was 0.5 µg/mL (≈ 1.01 µM). Moreover, the MIC in the assay with Candida albicans [2] came to 8 µg/mL (≈ 16.2 µM).

`O=C(NC(Cn1ccnc1)C(=O)c1ccc(Cl)cc1)c1cnc(-c2cccc(F)c2)nc1` (racemic): the MIC in the assay on Candida parapsilosis was more than 64 µg/mL; in the assay on Candida tropicalis, more than 64 µg/mL; with Pichia kudriavzevii, more than 64 µg/mL; in the assay on Cryptococcus neoformans, more than 64 µg/mL; with Nakaseomyces glabratus it was more than 64 µg/mL; in the assay with Candida albicans [1], 1 µg/mL (≈ 2.22 µM). The MIC in the assay on Candida albicans [2] was found to be 32 µg/mL (≈ 71.1 µM).

Turning to `O=C(NC(Cn1ccnc1)C(=O)c1ccccc1)c1ccc(-c2ccoc2)cc1` (racemic), the MIC with Candida parapsilosis is more than 64 µg/mL; with Candida tropicalis, more than 64 µg/mL; with Pichia kudriavzevii, more than 64 µg/mL; with Cryptococcus neoformans it was more than 64 µg/mL; in the assay with Nakaseomyces glabratus, more than 64 µg/mL; with Candida albicans [1], 16 µg/mL (≈ 41.5 µM). In addition, the minimal inhibitory concentration (MIC) in the assay on Candida albicans [2] was more than 64 µg/mL.

With `CC(C)(C)c1cccc(-c2ncc(C(=O)NC(Cn3ccnc3)C(=O)c3ccccc3)cn2)c1` (racemic), the MIC in the assay with Candida parapsilosis, in the assay with Candida tropicalis, in the assay on Pichia kudriavzevii, in the assay on Cryptococcus neoformans, with Nakaseomyces glabratus and in the assay with Candida albicans [1] was more than 64 µg/mL in each case. Besides, the MIC in the assay on Candida albicans [2] is more than 64 µg/mL.

Consider `O=C(NC(Cn1ccnc1)C(=O)c1ccccc1)c1cc(-c2ccccc2)on1` (racemic), for which the MIC in the assay with Candida parapsilosis was more than 64 µg/mL; with Candida tropicalis, more than 64 µg/mL; with Pichia kudriavzevii, more than 64 µg/mL; in the assay on Cryptococcus neoformans, more than 64 µg/mL; in the assay with Nakaseomyces glabratus it was more than 64 µg/mL; in the assay on Candida albicans [1] it was 32 µg/mL (≈ 82.8 µM). The MIC in the assay on Candida albicans [2] amounted to 64 µg/mL (≈ 166 µM).

For `O=C(NC(Cn1ccnc1)C(=O)c1ccccc1)c1cnc(-c2ccccc2Cl)nc1` (racemic), the MIC in the assay on Candida parapsilosis was 32 µg/mL (≈ 74.1 µM); in the assay with Candida tropicalis, 4 µg/mL (≈ 9.26 µM); with Pichia kudriavzevii, 16 µg/mL (≈ 37 µM); in the assay with Cryptococcus neoformans, more than 64 µg/mL; with Nakaseomyces glabratus it was more than 64 µg/mL; in the assay on Candida albicans [1], 8 µg/mL (≈ 18.5 µM). Besides, the MIC in the assay on Candida albicans [2] came out at 16 µg/mL (≈ 37 µM).

Consider `O=C(NC(Cn1ccnc1)C(=O)c1ccccc1)c1cnc(-c2ccc(OC(F)(F)F)cc2)nc1` (racemic), for which the minimum inhibitory concentration (MIC) in the assay with Candida parapsilosis, with Candida tropicalis, in the assay with Pichia kudriavzevii, with Cryptococcus neoformans, in the assay with Nakaseomyces glabratus and with Candida albicans [1] was more than 64 µg/mL throughout. Moreover, the MIC in the assay with Candida albicans [2] was more than 64 µg/mL.

`CCc1ccc(-c2ncc(C(=O)NC(Cn3ccnc3)C(=O)c3ccccc3)cn2)cc1` (racemic): the MIC in the assay on Candida parapsilosis, with Candida tropicalis, in the assay with Pichia kudriavzevii, in the assay with Cryptococcus neoformans, with Nakaseomyces glabratus and with Candida albicans [1] was more than 64 µg/mL throughout. Moreover, the MIC with Candida albicans [2] is more than 64 µg/mL.

These data come from ChEMBL document CHEMBL5376019, “Design, synthesis and evaluation of 2-phenylpyrimidine derivatives as novel antifungal agents targeting CYP51” (RSC Med Chem, 2024).
